Compound activity from PubChem BioAssay.
This is one part of a sample in which hits are shown more often than they occur.
VLA-4 inh: inhibition in a human VLA-4 binding assay | P13612 | 0.2% of 330,000 active | inhibition, % (about 7 µM as worked out from the volumes in the protocol) | VLA-4 expressing cells, ligand binding flow cytometry; in the data active = inhibition above about 50%
B2AR ag: human beta-2 adrenergic receptor agonism by FAP. P07550. Am2.2-beta2AR cells, FAP receptor internalization, flow cytometry. response, % (test concentration not listed). 0.43% of 340,000 active;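 active = response above a set limit, near 3 SD of response in nonfluorescent compounds, cut at about 42% in these data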
CHOP inh: blocks CHOP induction under ER stress; CHO-K1 CHOP-promoter luciferase, tunicamycin-induced, 15-18 h; inhibition, % at 10 µM; 3.8% of 220,000 active;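 active = compounds that reduced the stress-induced luciferase reporter signal by more than about 70% of percent inhibition, limit read from the data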;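 note: 0% = tunicamycin plus vehicle and 100% = wells without tunicamycin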
UPR CHOP act: apoptotic UPR (CHOP) activation; activation, % at 10 µM; 0.34% of 330,000 active; CHO-CHOP luciferase reporter, luminescence; percent of tunicamycin response over DMSO baseline; AID 449763;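 active = at 10 µM dose, activation of 40% or more, normalized to positive control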;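 note: 100% = tunicamycin at 10 µg/mL and 0% = DMSO alone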
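Dosing – one dose, 10 µM in 0.5% DMSO · System – CHO-CHOP cells, stable luciferase reporter of PERK-eIF2a-CHOP signalling · Input – 500 cells/well · Control set – tunicamycin 10 µg/mL final as positive, DMSO-only wells as negative · Timing – 6 h compound treatment, 37 °C · Measure – % activation vs tunicamycin · Technique – luminescence read with Steady-Glo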
XBP1 UPR activ: adaptive UPR (XBP1) activation; activation, % at 20 µM; 0.33% of 330,000 active; CHO-XBP1 luciferase reporter, IRE1-XBP1 UPR activation, luminescence; percent of tunicamycin response, DMSO as zero;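 active = versus positive control, 20 µM dose yields 30% or more activation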;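 note: 100% = tunicamycin at 10 µg/mL and 0% = DMSO only wells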
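Assay system: CHO-XBP1 luciferase reporter cells; Schedule: 6 h treatment, 37 °C; Detection: glow luminescence from Steady-Glo reagent; Benchmarks: high control tunicamycin 10 µg/mL final, low control DMSO vehicle only.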
* hit, by the source's call.

How did Cc1ccc(C)c(S(=O)(=O)N2CCCOC2CNC(=O)C(=O)NCc2ccncc2)c1 (stereo unspecified) do in these assays?
VLA-4 inh: 5.2; B2AR ag: -8.4; CHOP inh: -6.4; UPR CHOP act: -0.2; XBP1 UPR activ: -1.7

What do the screens show for `Cc1ccc2c(=O)cc(C(=O)NCc3ccccc3)oc2c1C`?
VLA-4 inh: -3.2; B2AR ag: 9.1; UPR CHOP act: 1.3; XBP1 UPR activ: -0.2

Results for CCN(Cc1ccccc1)S(=O)(=O)c1cc2[nH]c(=O)c(=O)[nH]c2cc1C ?
VLA-4 inh: 16.2; B2AR ag: 3.2; UPR CHOP act: -0.5; XBP1 UPR activ: -0.5

Results for CC[C@@H]1C=C(C(=O)O)[C@H](c2ccc(Cl)cc2)N1S(=O)(=O)c1ccc(C)cc1 ?
VLA-4 inh: -40.4; B2AR ag: 4.5; UPR CHOP act: -0.2; XBP1 UPR activ: -1.9

What do the screens show for `Cc1ccccc1Cn1c(=O)n(CCC(=O)NCc2ccc3c(c2)OCO3)c(=O)c2ccccc21`?
VLA-4 inh: 30.7; B2AR ag: -3.1; CHOP inh: 87.5*; UPR CHOP act: 0.9; XBP1 UPR activ: -2.4

How did O=C(Nc1ccc2oc(-c3cccnc3)nc2c1)c1cccnc1 do in these assays?
VLA-4 inh: -7.6; B2AR ag: -3.3; CHOP inh: 6.1; UPR CHOP act: 1.4; XBP1 UPR activ: 5.2

How did c1ccc2c(-c3ccc(OCCN4CCCCC4)cc3)c(-c3ccsc3)sc2c1 do in these assays?
VLA-4 inh: 20.0; B2AR ag: 12.6; UPR CHOP act: 2.8; XBP1 UPR activ: 1.0

How did N#CC(Sc1ccccn1)c1ccc(Cl)cc1Cl (stereo unspecified) do in these assays?
VLA-4 inh: 1.4; B2AR ag: -4.1; CHOP inh: 73.5*; UPR CHOP act: -1.3; XBP1 UPR activ: -0.2

How did CC(C)OCCCNC(=O)C1CC(=O)N(CCc2ccccc2)C1 (stereo unspecified) do in these assays?
VLA-4 inh: 2.1; B2AR ag: -3.4; UPR CHOP act: 0.5; XBP1 UPR activ: -2.5

Results for Cc1ccc(SCc2cc(=O)[nH]c(N3CCN(Cc4ccccc4)CC3)n2)cc1 ?
VLA-4 inh: 11.4; B2AR ag: 1.7; CHOP inh: 90.3*; UPR CHOP act: -0.3; XBP1 UPR activ: -3.2

Results for NC(=O)COc1ccc(C(=O)/C=C2/C(=O)Nc3ccccc32)cc1 ?
VLA-4 inh: 7.9; B2AR ag: 24.5; UPR CHOP act: 10.8; XBP1 UPR activ: 2.3

Results for CC1=C(C(=O)Nc2cccc(C(=O)N3CCN(c4cccc(C(F)(F)F)c4)CC3)c2)SCCO1 ?
VLA-4 inh: 0.0; B2AR ag: 7.9; UPR CHOP act: 2.7; XBP1 UPR activ: -5.5

Results for Cc1ccc(NC(=O)CCC(=O)N/N=C/c2ccc(O)cc2O)cc1 ?
VLA-4 inh: 33.3; B2AR ag: 1.2; UPR CHOP act: -1.2; XBP1 UPR activ: -3.9

What do the screens show for `O=C(CNC(=O)c1cccs1)Nc1ccc2c(c1)OCCO2`?
VLA-4 inh: 6.5; B2AR ag: -7.0; UPR CHOP act: -0.2; XBP1 UPR activ: -3.8

Results for CCOc1cc2[nH]c(=S)n(CCC(=O)NCc3ccco3)c(=O)c2cc1OCC ?
VLA-4 inh: -2.6; B2AR ag: 1.4; CHOP inh: 3.7; UPR CHOP act: 0.9; XBP1 UPR activ: -1.9

How did O=C(Nc1cccc([N+](=O)[O-])c1)c1cc2ccccc2cc1O do in these assays?
VLA-4 inh: 6.3; B2AR ag: 22.6; CHOP inh: 85.9*; UPR CHOP act: 26.1; XBP1 UPR activ: 5.0

Results for COc1ccc([N+](=O)[O-])c(S(=O)(=O)c2ccccc2)n1 ?
VLA-4 inh: 17.1; B2AR ag: 51.5*; CHOP inh: 106.5*; UPR CHOP act: -8.8; XBP1 UPR activ: -9.0

Results for COc1cc(CNC2CCCCCC2)cc(OC)c1O ?
VLA-4 inh: -4.2; B2AR ag: -0.3; CHOP inh: 8.8; UPR CHOP act: -1.1; XBP1 UPR activ: -3.5

Results for O=C(OCc1nnc(-c2ccccc2)o1)c1ccc2c(c1)OCCO2 ?
VLA-4 inh: 2.0; B2AR ag: -7.3; CHOP inh: 75.8*; UPR CHOP act: 0.7; XBP1 UPR activ: 0.2

What do the screens show for `Cc1c(C(=O)Nc2nnc(SCc3ccccc3Cl)s2)cccc1[N+](=O)[O-]`?
VLA-4 inh: -1.8; B2AR ag: -0.7; CHOP inh: 78.3*; UPR CHOP act: 0.7; XBP1 UPR activ: -0.8

What do the screens show for `Cc1cc(C)cc(-n2c3nc4ccccc4nc3c3c(=O)n(Cc4ccco4)cnc32)c1`?
VLA-4 inh: 6.1; B2AR ag: -4.6; CHOP inh: 103.1*; UPR CHOP act: -1.6; XBP1 UPR activ: -0.5

How did Cc1nnsc1C(=O)N/N=C/c1ccc2ccccc2c1O do in these assays?
VLA-4 inh: -8.2; B2AR ag: -1.8; CHOP inh: 74.9*; UPR CHOP act: -0.9; XBP1 UPR activ: 1.8

Results for C=CCN=C1NN=C(c2ccc3c(c2)OCCO3)CS1 ?
VLA-4 inh: -9.6; B2AR ag: 13.4; CHOP inh: 70.6*; UPR CHOP act: -9.4; XBP1 UPR activ: -8.8

What do the screens show for `O=C(OCn1ncc(Br)c(Br)c1=O)c1ccc(F)cc1`?
VLA-4 inh: 39.3; B2AR ag: 77.9*; UPR CHOP act: -11.2; XBP1 UPR activ: -5.8

What do the screens show for `Cc1nc2ccccc2c(=O)n1-c1cccc(NC(=O)c2cccs2)c1`?
VLA-4 inh: -0.1; B2AR ag: -3.6; UPR CHOP act: -1.4; XBP1 UPR activ: -2.1

How did COc1cc(C(=O)Nc2nnc(C3=COCCO3)o2)cc(OC)c1OC do in these assays?
VLA-4 inh: 9.9; B2AR ag: -2.1; UPR CHOP act: -0.2; XBP1 UPR activ: -1.6

Results for O=C(c1ccc2nc(N3CCOCC3)sc2c1)N1CCC(Cc2ccccc2)CC1 ?
VLA-4 inh: -2.7; B2AR ag: -1.9; CHOP inh: 58.1; UPR CHOP act: -1.0; XBP1 UPR activ: -1.4

Results for CCOC(=O)c1c(C)[nH]c(C(=O)C(C)OC(=O)c2cccc(OCc3c(C)noc3C)c2)c1C (stereo unspecified) ?
VLA-4 inh: 1.9; B2AR ag: -0.9; CHOP inh: 80.2*; UPR CHOP act: 2.1; XBP1 UPR activ: -0.8

Results for Cc1cnc(C(=O)OCC(=O)NC(=O)NC(C)C)cn1 ?
VLA-4 inh: 16.5; B2AR ag: 3.0; CHOP inh: 77.3*; UPR CHOP act: -1.2; XBP1 UPR activ: 0.3

How did C[C@@H](NCCCn1ccc(NC(=O)OCc2ccccc2)nc1=O)c1cccc2ccccc12 do in these assays?
B2AR ag: 44.1*

How did CCN(C(=O)c1ccc(NC(C)=O)cc1)c1ccccc1C do in these assays?
VLA-4 inh: 13.8; B2AR ag: -16.2; CHOP inh: 11.4; UPR CHOP act: -3.5; XBP1 UPR activ: 0.5
